# Reference: PubChem BioAssay
# Activity calls are given as the source filed them.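 How the source made its calls, unless noted: active means viability loss from added drug above about 55%, and viability with drug at most 40%, in both replicates (limit read from the data, passing the limit was not always enough); inconclusive means both conditions met in only one replicate; inactive means neither replicate meets both conditions.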
# What was measured:
# [1] = reducers of endogenous Her2 protein level, primary screen, SKBR3 breast tumor cells, AlphaScreen, ATP viability (AID 461;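 active means Her2 level under about 52% in both replicate screens, with viability over 70% of control, limit read from the data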;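 on Her2 level: lower value means less Her2 protein in the cells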;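 on viability: percent of carrier control wells set as 100% viability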); conditions: 18-24 h, measured here: SKBR3 viability, ATP luminescence, at 10 µM
# [2] = target: Receptor tyrosine-protein kinase erbB-2 (Homo sapiens) (UniProt P04626); assay: as above; conditions: 18-24 h, at 10 µM, stronger effect = lower value
# Receptor tyrosine-protein kinase erbB-2 (Homo sapiens), sequence (P04626 whole entry, looked up): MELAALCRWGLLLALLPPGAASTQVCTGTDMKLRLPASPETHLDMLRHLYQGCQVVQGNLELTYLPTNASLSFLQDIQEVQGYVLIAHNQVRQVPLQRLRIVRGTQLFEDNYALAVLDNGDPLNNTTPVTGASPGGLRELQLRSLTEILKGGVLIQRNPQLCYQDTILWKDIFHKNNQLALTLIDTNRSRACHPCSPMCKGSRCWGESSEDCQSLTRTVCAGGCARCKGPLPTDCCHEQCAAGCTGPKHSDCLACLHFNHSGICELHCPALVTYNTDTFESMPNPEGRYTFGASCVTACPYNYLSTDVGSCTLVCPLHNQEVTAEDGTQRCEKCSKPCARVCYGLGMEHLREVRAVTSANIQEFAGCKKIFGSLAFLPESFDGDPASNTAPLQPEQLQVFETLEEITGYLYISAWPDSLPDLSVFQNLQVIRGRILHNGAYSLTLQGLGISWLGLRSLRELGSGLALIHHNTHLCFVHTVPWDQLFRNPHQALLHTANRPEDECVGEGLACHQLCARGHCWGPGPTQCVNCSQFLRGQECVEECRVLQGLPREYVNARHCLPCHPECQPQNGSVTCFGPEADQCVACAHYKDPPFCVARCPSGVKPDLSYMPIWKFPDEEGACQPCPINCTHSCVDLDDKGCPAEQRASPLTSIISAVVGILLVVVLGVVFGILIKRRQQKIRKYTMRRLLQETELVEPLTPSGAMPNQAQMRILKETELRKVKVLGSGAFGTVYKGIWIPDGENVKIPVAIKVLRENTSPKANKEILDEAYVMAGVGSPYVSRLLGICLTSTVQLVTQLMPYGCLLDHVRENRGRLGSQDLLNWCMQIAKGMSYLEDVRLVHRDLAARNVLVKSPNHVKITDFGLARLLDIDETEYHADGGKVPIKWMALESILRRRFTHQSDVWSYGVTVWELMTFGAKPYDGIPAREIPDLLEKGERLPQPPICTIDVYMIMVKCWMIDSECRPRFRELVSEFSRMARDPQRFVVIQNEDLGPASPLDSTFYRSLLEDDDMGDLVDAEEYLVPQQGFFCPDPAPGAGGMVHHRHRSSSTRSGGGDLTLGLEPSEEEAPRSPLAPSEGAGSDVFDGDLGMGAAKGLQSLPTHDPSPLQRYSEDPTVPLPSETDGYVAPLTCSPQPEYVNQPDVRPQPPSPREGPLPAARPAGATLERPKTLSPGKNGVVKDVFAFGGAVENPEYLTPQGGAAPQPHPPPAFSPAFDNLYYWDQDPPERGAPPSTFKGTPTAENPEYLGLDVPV
# [3] = SK-BR-3 cell growth inhibitors, pilot screen, 24 h, human (AID 572;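 active means viability at or below 10% of carrier control in both of two separate runs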;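 further: compound exposure lasted between 18 and 24 h rather than exactly 24 h; 100% = carrier-treated control wells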); conditions: SK-BR-3 viability, CellTiter-Glo luminescence, at 10 µM, stronger effect = lower value
# [4] = HUVEC growth inhibition – cell-based, human, primary screen (AID 575;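 active means viability at or below 30% in both replicate assays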;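 further: 100% = median of untreated cell wells with 0.1% DMSO on each plate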); conditions: HUVEC proliferation, CellTiter-Glo luminescence, 72 h; at 10 µM; stronger effect = lower value
# How it was run: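 System: primary human umbilical vein endothelial cells; Quantity: 1250 endothelial cells in each well; Buffer or medium: supplemented EBM, 2% fetal bovine serum; Doses: one dose, 10 µM final, 0.1% DMSO; Incubation: 72 h compound incubation; Technique: ATP-based CellTiter-Glo luminescent read; Evaluation: percent of median DMSO-control luminescence; Controls: vehicle and MePR control wells.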
# [5] = growth inhibitors of H69AR lung tumor, primary screen, human, duplicate replicates (AID 580;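 active means viability at or under a set limit in both replicates, limit being median viability minus 3 SD, cut at about 48% in these data, passing the limit was not always enough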;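 further: 100% = mean luminescence of untreated wells and 0% = no signal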); conditions: H69AR lung tumor cells viability, ATP luminescence, 72 h; at 10 µM; stronger effect = lower value
# [6] = reversal of MRP1-mediated doxorubicin resistance, pilot screen, H69AR cells, doxorubicin co-treatment (AID 601); conditions: CellTiter-Glo, 72 h, at 10 µM; for differential viability (reversal): stronger effect = higher value
# [7] = 384-well plate pilot, post-Golgi transport modulator project, inhibition of yeast transport mutant growth (AID 636; in the data active means inhibition above about 31%); conditions: absorbance 615 nm, about 18 h, stronger effect = higher value
# [8] = growth suppression of yeast trafficking mutant, preliminary HTS, modulators of trafficking downstream of Golgi apparatus project, 1536-format plate, OD 615 nm (AID 637; in the data active means inhibition above about 30%); conditions: yeast transport mutant growth, absorbance 615 nm, 18 h; stronger effect = higher value
# [9] = H69AR cells + 2 uM doxorubicin, measured here: viability with 2 uM doxorubicin, stronger effect = lower value
# [10] = H69AR cells, compound alone cytotoxicity
SMILES,viability [1] [%],Her2 level [2],viability [3],viability [4],viability [5],differential viability (reversal) ([6]; H69AR cells + 2 uM doxorubicin),"viability [6, 9] [%]","viability [6, 10] [%]",inhibition [7],inhibition [8]
Cc1cccc(NC(=O)CC2NC3CCCCC3NC2=O)c1 (stereo not given),99.5,102% (inactive),99.5% (inactive),96.7% (inactive),93.6% (inactive),2.89% (inactive),90.7,93.6,-3.42% (inactive),-1.17% (inactive)
CCOC(=O)CSc1nnc(CNC(=O)c2cccs2)n1-c1cc(OC)ccc1OC,96.5,94% (inactive),96.5% (inactive),113% (inactive),99.3% (inactive),11.1% (inactive),88.3,99.3,-6.32% (inactive),-0.55% (inactive)
CCn1c(C(Cc2ccccc2)NC(=O)COC)nc2ccccc21 (stereo not given),102,92% (inactive),102% (inactive),102% (inactive),87.4% (inactive),8.84% (inactive),78.6,87.4,-6.13% (inactive),4% (inactive)
CCOCC(=O)Nc1nc2ccc(OC)cc2s1,107,102% (inactive),107% (inactive),93.9% (inactive),90.4% (inactive),8.94% (inactive),81.5,90.4,0.79% (inactive),5.57% (inactive)
Cc1ccc2c(c1)sc1ncc(NC(=O)c3ccccc3)c(=O)n12,88.5,87% (inactive),88.5% (inactive),114% (inactive),91.7% (inactive),3.43% (inactive),88.3,91.7,-0.67% (inactive),0.66% (inactive)
COC(=O)c1cc(=O)n2c(-c3ccc(OC)cc3)csc2n1,110,97.5% (inactive),110% (inactive),96.2% (inactive),92.6% (inactive),10.6% (inactive),82.1,92.6,-4.8% (inactive),-0.16% (inactive)
NC(=O)C1(N2CCCCC2)CCN(CC(=O)Nc2cc(Cl)ccc2Cl)CC1,105,91.5% (inactive),105% (inactive),81.6% (inactive),91.8% (inactive),-11.5% (inactive),103,91.8,-1.6% (inactive),2.79% (inactive)
COc1ccc(Cl)cc1NC(=O)COc1cccc(-n2cnnn2)c1,110,80% (inactive),110% (inactive),98.5% (inactive),86.4% (inactive),4.85% (inactive),81.5,86.4,-5.87% (inactive),1.61% (inactive)
CCCCOC(=O)CSc1nc2c(cc1C#N)C(=O)CC(C)(C)C2,87,86% (inactive),87% (inactive),91.2% (inactive),78.8% (inactive),-10.6% (inactive),89.4,78.8,-5.13% (inactive),-2.73% (inactive)
N#CC1=C(N)N(c2ccccc2)C(c2ccco2)C1(C#N)C#N (stereo not given),95.5,99.5% (inactive),95.5% (inactive),102% (inactive),85.5% (inactive),-0.88% (inactive),86.4,85.5,-6.53% (inactive),-2.54% (inactive)
Cc1sc2nc(SCC(=O)N3CCN(CCO)CC3)n(-c3ccccc3)c(=O)c2c1C,118,99% (inactive),118% (inactive),78.3% (inactive),88.1% (inactive),0.935% (inactive),87.2,88.1,0.65% (inactive),-0.16% (inactive)
Cc1ccc2[nH]c(=O)c(C(c3nnnn3CCc3ccccc3)N3CCOCC3)cc2c1 (stereo not given),86,87.5% (inactive),86% (inactive),76.9% (inactive),100% (inactive),12.1% (inactive),87.8,100,-5.95% (inactive),-0.49% (inactive)
OC1(c2cccc(C(F)(F)F)c2)CCNCC1,110,91% (inactive),110% (inactive),96.5% (inactive),90.8% (inactive),4.62% (inactive),86.2,90.8,-8.53% (inactive),-3.02% (inactive)
CCN(CC(=O)NCc1cccs1)C(=O)c1cc(S(=O)(=O)N2CCOCC2)ccc1C,89.5,118% (inactive),89.5% (inactive),98.8% (inactive),87.7% (inactive),-0.58% (inactive),88.3,87.7,-4.03% (inactive),-10% (inactive)
O=C(CC(CC(=O)c1ccccc1)C(=O)O)c1ccccc1,89,101% (inactive),89% (inactive),107% (inactive),102% (inactive),5.54% (inactive),96.5,102,3.6% (inactive),-6.77% (inactive)
CCC(C)NC(=O)CSC1=Nc2ccccc2C2=NC(CC(=O)NCc3ccccc3)C(=O)N12 (stereo not given),96.5,88% (inactive),96.5% (inactive),85.7% (inactive),107% (inactive),13.1% (inactive),94.2,107,-3.03% (inactive),-3.02% (inactive)
Clc1cccc(-c2nn3c(Cn4cnc5ccccc54)nnc3s2)c1,94.5,82.5% (inactive),94.5% (inactive),76.9% (inactive),94.9% (inactive),-1.69% (inactive),96.6,94.9,0.92% (inactive),5.9% (inactive)
O=C(COc1ccc2c(c1)OCO2)NC12CC3CC(CC(C3)C1)C2,89.5,93% (inactive),89.5% (inactive),75.2% (inactive),80.8% (inactive),-5.25% (inactive),86,80.8,-5.07% (inactive),-6.07% (inactive)
CC(C)OP(=O)(c1ccc(N(C)C)cc1)C(O)c1ccccc1F (stereo not given),128,113% (inactive),128% (inactive),103% (inactive),106% (inactive),19% (inactive),87.5,106,-4.93% (inactive),3.06% (inactive)
CCC(C)(C)NC(=O)CN(C(=O)c1snc(C(N)=O)c1N)c1ccc2c(c1)OCO2,104,94% (inactive),104% (inactive),110% (inactive),110% (inactive),7.68% (inactive),102,110,-4.93% (inactive),-1.27% (inactive)
O=C(OCCCN1C(=O)c2ccccc2C1=O)c1ccco1,102,105% (inactive),102% (inactive),96% (inactive),95.2% (inactive),1.29% (inactive),93.9,95.2,0.79% (inactive),-0.16% (inactive)
CCn1ncc(C2=NOC(C(=O)NCc3ccc(Cl)cc3)C2)c1C (stereo not given),83.5,69.5% (inactive),83.5% (inactive),38.7% (inactive),24.4% (active),-29.8% (inactive),54.2,24.4,-2.89% (inactive),-0.32% (inactive)
O=C(Cn1ccc2ccccc2c1=O)NCCC(=O)N1CCN(C2CCCCC2)CC1,99.5,86.5% (inactive),99.5% (inactive),96.6% (inactive),104% (inactive),22.2% (inactive),81.7,104,-3.2% (inactive),2.13% (inactive)
COc1cc(C(Nc2ccc3c(c2)OCO3)C(=O)NC2CCCCC2)cc(OC)c1OC (stereo not given),74.5,75% (inactive),74.5% (inactive),94.2% (inactive),93% (inactive),-6.39% (inactive),99.4,93,-4.32% (inactive),7.94% (inactive)
CCCCN(CCCNC(=O)C1CCN(S(=O)(=O)CC)CC1)c1ccccc1,87,89.5% (inactive),87% (inactive),97.3% (inactive),96.6% (inactive),-1.6% (inactive),98.2,96.6,-2.89% (inactive),-6.83% (inactive)
CC(C)n1c(=NC(=O)c2ccco2)c(C#N)cc2c(=O)n3ccccc3cc21,100,106% (inactive),100% (inactive),84.1% (inactive),6.44% (active),4.01% (inactive),2.43,6.44,3.16% (inactive),-6.61% (inactive)
S=C(NCC1CCCO1)n1nnc2ccccc21 (stereo not given),121,49% (active),121% (inactive),66.2% (inactive),74.8% (inactive),0.715% (inactive),74.1,74.8,-1.07% (inactive),-0.95% (inactive)
O=C(COC(=O)c1cc(S(=O)(=O)N2CCOCC2)ccc1O)NCC1CCCO1 (stereo not given),91.5,85.5% (inactive),91.5% (inactive),98.7% (inactive),91% (inactive),-3.47% (inactive),94.5,91,-6.4% (inactive),8.36% (inactive)
